Test results taken from ChEMBL document CHEMBL2169740 (J Med Chem, 2012).

Assays:
[1] = AUC in CD1 mouse at 30 mg/kg, po administered as single dose; assay type: ADME, organism-based; design: dose 30 mg/kg, route oral; conditions: plasma
Method in brief: (§1)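 Female CD1 mice given one oral gavage dose (30, 50 or 200 mg/kg), n=3 per test article. Blood drawn from three mice at 15, 30, 60 min and 2, 4, 6, 8, 10, 24 h after dosing. Plasma concentration measured by LCMS over 24 h.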

[2] = AUC in CD1 mouse at 200 mg/kg, po administered as single dose; assay type: ADME, organism-based; design: dose 200 mg/kg, route oral; conditions: plasma; method in brief: as §1
[3] = Cmax in CD1 mouse at 200 mg/kg, po administered as single dose; assay type: ADME, organism-based; design: dose 200 mg/kg, route oral; conditions: in vivo; method in brief: as §1
Liver = assay: Intrinsic clearance in CD1 mouse liver microsomes after 0.5 to 4 hrs by UPLC-MS analysis; assay type: ADME, Microsome
Method in brief: (§2)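 Pooled liver microsomes (female CD-1 mouse or mixed-gender human) at 0.5 mg/mL in 0.1 M potassium phosphate pH 7.4 with EDTA, with NADPH-regenerating solutions A+B; 37 °C with shaking; quenched at 0, 0.5, 1, 2, 4 h with cold methanol containing 10 μM warfarin internal standard. UPLC-MS (SIR); k from log peak-area-ratio slope, t1/2 = 0.693/k, CLint normalised to microsomal protein; triplicate.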

Liver microsomes = assay: Intrinsic clearance in human liver microsomes after 0.5 to 4 hrs by UPLC-MS analysis; assay type: ADME, Microsome; method in brief: as §2
[4] = Cmax in CD1 mouse at 30 mg/kg, po administered as single dose; assay type: ADME, organism-based; design: dose 30 mg/kg, route oral; conditions: in vivo; method in brief: as §1
[5] = Permeability of the compound at pH 7.4 by PAMPA; assay type: ADME
[6] = Permeability of the compound at pH 4.0 by PAMPA; assay type: ADME
Method in brief: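 PAMPA: compound diluted in system buffer at pH 7.4 or 4 as donor; membrane coated with GIT lipid; acceptor buffer; stirred 30 min with 40 μm aqueous boundary layer. UV spectra (250–500 nm) of reference, donor and acceptor; permeability coefficient from spectral AUCs; triplicate.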

[7] = AUC (infinity) in CD1 mouse at 50 mg/kg, po administered as single dose; assay type: ADME, organism-based; design: time infinity, dose 50 mg/kg, route oral; conditions: plasma; method in brief: as §1
[8] = Cmax in CD1 mouse at 50 mg/kg, po administered as single dose; assay type: ADME, organism-based; design: dose 50 mg/kg, route oral; conditions: in vivo; method in brief: as §1

## CCOC(=O)c1c(-c2cccc(OC)c2)[nH]c2cc(OC)ccc2c1=O
[1]
  AUC(0-inf): 8 µM·h
[2]
  AUC(0-inf): 7.8 µM·h
[3]
  Cmax: 5800 nM
Liver
  Intrinsic clearance (CLint): 7.9 µL/min/mg
Liver microsomes
  Intrinsic clearance (CLint): 5.7 µL/min/mg
[4]
  Cmax: 8000 nM

## CCOC(=O)c1c(-c2cccc(Cl)c2)[nH]c2cc(OC)ccc2c1=O
Liver
  Intrinsic clearance (CLint): 16 µL/min/mg
Liver microsomes
  Intrinsic clearance (CLint): 3.4 µL/min/mg

## COc1cc2[nH]c(-c3cccc(Oc4ccccc4)c3)c(C(=O)OCCCN3CCOCC3)c(=O)c2cc1F
[5]
  permeability: 880 ×10⁻⁶ cm/s
[6]
  permeability: 30 ×10⁻⁶ cm/s
Liver
  Intrinsic clearance (CLint): 24 µL/min/mg
Liver microsomes
  Intrinsic clearance (CLint): 11 µL/min/mg

## COc1cc2[nH]c(-c3cccc(Oc4ccccc4)c3)c(C(=O)OCCO)c(=O)c2cc1F
[5]
  permeability: 620 ×10⁻⁶ cm/s
Liver
  Intrinsic clearance (CLint): 11 µL/min/mg
Liver microsomes
  Intrinsic clearance (CLint): 4.8 µL/min/mg

## CCOC(=O)c1c(-c2cccc(Oc3ccccc3)c2)[nH]c2cc(OC)c(F)cc2c1=O
[5]
  permeability: 560 ×10⁻⁶ cm/s
Liver
  Intrinsic clearance (CLint): 16 µL/min/mg

## CCOC(=O)c1c(-c2cccc(Cl)c2)[nH]c2cc(OC)c(F)cc2c1=O
[5]
  permeability: 410 ×10⁻⁶ cm/s
[2]
  AUC(0-inf): 280 µM·h
[3]
  Cmax: 66000 nM
[7]
  AUC(0-inf): 130 µM·h
[8]
  Cmax: 38000 nM
Liver
  Intrinsic clearance (CLint): 4 µL/min/mg
Liver microsomes
  Intrinsic clearance (CLint): 0.5 µL/min/mg

## CCOC(=O)c1c(-c2cccc(Br)c2)[nH]c2cc(OC)c(F)cc2c1=O
[5]
  permeability: 670 ×10⁻⁶ cm/s
[2]
  AUC(0-inf): 160 µM·h
[3]
  Cmax: 39000 nM
[7]
  AUC(0-inf): 71 µM·h
[8]
  Cmax: 31000 nM
Liver
  Intrinsic clearance (CLint): 2.7 µL/min/mg
Liver microsomes
  Intrinsic clearance (CLint): 1.2 µL/min/mg

## CCOC(=O)c1c(-c2cc(F)cc(OC)c2)[nH]c2cc(OC)c(F)cc2c1=O
[5]
  permeability: 230 ×10⁻⁶ cm/s
[2]
  AUC(0-inf): 19 µM·h
[3]
  Cmax: 1600 nM
[7]
  AUC(0-inf): 9.3 µM·h
[8]
  Cmax: 710 nM
Liver
  Intrinsic clearance (CLint): 6.7 µL/min/mg
Liver microsomes
  Intrinsic clearance (CLint): 56 µL/min/mg

## CCOC(=O)c1c(-c2cccc(-c3ccccc3)c2)[nH]c2cc(OC)ccc2c1=O
[5]
  permeability: 2900 ×10⁻⁶ cm/s
[1]
  AUC(0-inf): 1.7 µM·h
[2]
  AUC(0-inf): 4.3 µM·h
[3]
  Cmax: 430 nM
Liver
  Intrinsic clearance (CLint): 5.7 µL/min/mg
Liver microsomes
  Intrinsic clearance (CLint): 5 µL/min/mg
[4]
  Cmax: 230 nM

## CCOC(=O)c1c(-c2cccc(OCC)c2)[nH]c2cc(OC)ccc2c1=O
[5]
  permeability: 260 ×10⁻⁶ cm/s
[1]
  AUC(0-inf): 5.1 µM·h
[2]
  AUC(0-inf): 10 µM·h
[3]
  Cmax: 2400 nM
Liver
  Intrinsic clearance (CLint): 12 µL/min/mg
Liver microsomes
  Intrinsic clearance (CLint): 5.7 µL/min/mg
[4]
  Cmax: 1900 nM

## CCCOc1cccc(-c2[nH]c3cc(OC)ccc3c(=O)c2C(=O)OCC)c1
[5]
  permeability: 340 ×10⁻⁶ cm/s
[1]
  AUC(0-inf): 1.6 µM·h
[2]
  AUC(0-inf): 7.7 µM·h
[3]
  Cmax: 1800 nM
Liver
  Intrinsic clearance (CLint): 39 µL/min/mg
Liver microsomes
  Intrinsic clearance (CLint): 12 µL/min/mg
[4]
  Cmax: 300 nM

## CCOC(=O)c1c(-c2cccc(Oc3ccccc3)c2)[nH]c2cc(OC)ccc2c1=O
[5]
  permeability: 750 ×10⁻⁶ cm/s
[1]
  AUC(0-inf): 0.15 µM·h
[2]
  AUC(0-inf): 1 µM·h
[3]
  Cmax: 400 nM
Liver
  Intrinsic clearance (CLint): 35 µL/min/mg
[4]
  Cmax: 60 nM

## CCOC(=O)c1c(-c2ccc3c(c2)OCO3)[nH]c2cc(OC)ccc2c1=O
[1]
  AUC(0-inf): 6.1 µM·h
[2]
  AUC(0-inf): 65 µM·h
[3]
  Cmax: 5000 nM
Liver
  Intrinsic clearance (CLint): 12 µL/min/mg
Liver microsomes
  Intrinsic clearance (CLint): 12 µL/min/mg
[4]
  Cmax: 1500 nM
